Compounds with a hit are over-represented: about 3.8% of the library has one in this group of screens.
Measles CPE: protection of cells from measles virus; Measles virus-infected cells, CPE protection, absorbance; protection (pct of control), % at 4 µM; 140,000 compounds, 1.5% hits; AID 841; in the data active = protection mostly above about 24%, no sharp cut-off; inactive = mostly below about 26%
sdo1 growth: compounds rescuing growth of sdo1-depleted yeast, bone marrow failure model | S. cerevisiae sdo1-depleted JHY4D growth rescue, OD600 30 h; hits give high values; pdr5 snq2 efflux-pump mutant strain | z-score at 10 µM | 140,000 compounds, 0.21% hits | AID 817;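 active = z-score above 3 at both the 24 hr and the 30 hr optical density reads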
RAM network inh: yeast RAM network inhibition | S. cerevisiae dse1pr::URA3 reporter, 5-FOA growth OD615, 2 d; analog-sensitive cbk1-as2 kinase mutant strain | inhibition, % at 50 µM | 190,000 compounds, 1.8% hits;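 active = inhibition above a set limit, 3 SD over mean compound inhibition, cut at about 8.4% in these data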;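 also: inhibition rescues growth on 5-FOA so higher OD means more RAM inhibition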
Yeast life ext: yeast lifespan extension. S. cerevisiae growth with nicotinamide, OD615; deaD strain in restrictive glucose medium. inhibition of the nicotinamide effect, % at 10 µM. 130,000 compounds, 0.68% hits. AID 775;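 active = inhibition above a set limit, placed 3 SD over the median of all compounds, cut at about 26% in these data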
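Assay system: engineered S. cerevisiae DeaD replicative-lifespan strain, galactose-grown log-phase cells; medium: restrictive CSMM-D dextrose medium; also added: nicotinamide, 1.5 mM, co-present with compound; schedule: 48 h compound exposure at 30 °C, humidified; detection: absorbance at 615 nm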
Yeast growth inh: yeast BB579 growth reduction in restrictive medium | S. cerevisiae BB579 growth, OD615, 48 h | inhibition, % at 10 µM | 140,000 compounds, 0.51% hits | AID 804;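 active = inhibition above a set limit, 3 SD over the mean compound inhibition, cut at about 44% in these data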
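Assay system – yeast BB579 (DeaD) · Dosing – single compound dose of 10 µM, 0.25% DMSO final · Detection – OD615 turbidity measurement · Buffer or medium – CSMM-D restrictive synthetic medium containing dextrose (glucose) · Benchmarks – positive control amphotericin B 10 µg/mL · Incubation – 48 h exposure, 30 °C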
sdo1 rescue conf: confirmation of growth rescue in SDO1-depleted yeast, bone marrow failure; AID 949; shares compounds with sdo1 growth; S. cerevisiae JHY4D (SDO1-depleted) growth rescue, OD600, 30 h; hits give high values; efflux-deficient strain, SNQ2 and PDR5 mutated; OD recovery (concentration not given with the values); 440 compounds, 44% hits;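 active = yeast growth recovered at 30 hours, either rising with dose fitted slope above 0.001 or with average optical density gain above 0.07, some results past the limit were not filed as active; inactive = growth falling with dose or no effect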
Large screens that a line does not name were inactive (follow-up assays come after a bar, where shown).

COc1cc(C(=O)N2CCC(C(=O)Nc3cccc(C(C)=O)c3)CC2)cc(OC)c1OC	none | sdo1 rescue conf inactive
O=C(CSc1nnc(-c2ccc(S(=O)(=O)N3CCCC3)cc2)o1)NCc1ccco1	none | sdo1 rescue conf inactive
CCC(=O)OCCn1c(=O)c2cc3c(=O)n(CCOC(=O)CC)c(=O)c3cc2c1=O	none | sdo1 rescue conf 0.083
CCOc1ccc(C2SCC(=O)N2c2c(C)n(C)n(-c3ccccc3)c2=O)cc1 (stereo not given)	none
Cc1ccc(C(=O)OCC(=O)c2c[nH]c3ccccc23)cc1	none
O=C(CSc1nnnn1-c1ccccc1)Nc1nc(-c2ccccc2)ns1	none | sdo1 rescue conf 0.071
Cc1nc2ncnn2c(C)c1CCC(=O)O	sdo1 growth 3.9 | sdo1 rescue conf 0.099
O=C(CSc1nnc(CNc2cccc(Cl)c2)o1)OC1CCCCC1	sdo1 growth 12 | sdo1 rescue conf 0.09
Cc1nc(Nc2ccccc2)[nH]c(=O)c1CCC(C)C	none
Nc1cc(-c2ccc(Br)cc2)[nH]n1	sdo1 growth 5.4 | sdo1 rescue conf 0.096
Cc1ccc(N(CC(=O)Nc2ccccc2-c2ccccc2)S(=O)(=O)c2ccccc2)c(C)c1	none
O=C(O)c1ccc(S(=O)(=O)N2CCC(c3nc(-c4ccccc4Cl)no3)CC2)cc1	none
CCOc1ccc(NC(=O)N2CCC(C(N)=O)(N3CCCCC3)CC2)cc1	sdo1 growth 13 | sdo1 rescue conf inactive
COCCCNC(=O)C1CCN(C(=O)Nc2ccc(Cl)cc2)CC1	none
Cc1ccc(C(=O)NCC(=O)OCC(=O)c2ccc3c(c2)OCCO3)cc1C	sdo1 growth 3.1 | sdo1 rescue conf inactive
CN(C)CCCNC(=O)C1CCNCC1	sdo1 growth 3.1 | sdo1 rescue conf 0.1
CC1CCc2c(sc(NC(=O)CSc3nnc(-c4ccccc4)o3)c2C#N)C1 (stereo not given)	none | sdo1 rescue conf 0.091
COC(=O)c1cccc(S(=O)(=O)N2CCN(c3nc4ccccc4s3)CC2)c1	none
CCNc1ccc(Br)cc(C(=O)/C=C/c2ccc(Cl)cc2Cl)c1=O	none (no result: Yeast life ext)
Oc1ccc(-c2[nH]ncc2-c2ccc(Cl)cc2)c(O)c1	none
Cc1cc(C)cc(-n2nnnc2SCC(=O)Nc2nc(-c3ccc(F)cc3)cs2)c1	none
CSCCC(NS(=O)(=O)c1ccc(Cl)cc1)C(=O)OCC(=O)c1c(C)[nH]c2ccccc12 (stereo not given)	sdo1 growth 6.2, RAM network inh 10 | sdo1 rescue conf inactive
Cc1cc(N2C(=O)C(=O)/C(=C(/O)c3ccc(F)cc3)C2c2cccc(Br)c2)no1 (stereo not given)	none
O=C(COc1ccccc1C(=O)N/N=C\c1ccc(O)c(O)c1)N/N=C/c1ccc(O)c(O)c1	none | sdo1 rescue conf inactive
O=c1oc(-c2ccco2)nc2c1cnn2-c1ccccc1	none
COc1ccc(-c2cc(C(F)(F)F)nc(SCC(=O)Nc3cc(C)on3)n2)cc1	none | sdo1 rescue conf 0.084
O=S(=O)(Cc1c(F)cccc1Cl)c1ncn[nH]1	none (no result: Measles CPE, sdo1 growth, Yeast life ext, Yeast growth inh)
COc1ccc(N2CCN(C(=S)Nc3ccc(C)cc3)CC2)cc1	none (no result: Measles CPE, sdo1 growth, Yeast life ext, Yeast growth inh)
CCOc1cc(C#N)c(NC(=O)c2cccnc2)cc1OCC	none | sdo1 rescue conf inactive
CN1CCC(OC(=O)c2cccc(Cl)c2)CC1	none (no result: Measles CPE, sdo1 growth, Yeast life ext, Yeast growth inh)
COc1ccc(C(=O)N2CCCC(C(=O)N3CCCCCC3)C2)cc1 (stereo not given)	sdo1 growth 4.2 | sdo1 rescue conf inactive
CCOC(=O)C(NC(=O)OC(C)C)(Nc1nccs1)C(F)(F)F (stereo not given)	sdo1 growth 13 | sdo1 rescue conf 0.088
Cc1ccc(C)c(NC(=S)N(CCN(C)C)C(C)c2ccccn2)c1 (stereo not given)	none (no result: Measles CPE, sdo1 growth, Yeast life ext, Yeast growth inh)
COC(=O)Nc1ccc(S(=O)(=O)N2CCC(C(=O)N3CCCC(C)C3)CC2)cc1 (stereo not given)	none (no result: Measles CPE, sdo1 growth, Yeast life ext, Yeast growth inh)
COc1ccc(C(C2C(=O)CC(C)(C)CC2=O)C2C(=O)CC(C)(C)CC2=O)cc1COCC(F)(F)F	sdo1 growth 14 | sdo1 rescue conf 0.082
CC1(C)CC(=O)C(CCCN2C(=O)c3ccccc3C2=O)C(=O)C1	none
Cc1cc(C)nc(SCc2cc(=O)c(OC(=O)c3ccc(S(=O)(=O)N(C)C)cc3)co2)n1	none
Cc1cc(C)nc(Nc2ncc(O)n2-c2ccc(C)c(C)c2)n1	sdo1 growth 5.9 | sdo1 rescue conf 0.077
Cc1ccc(-n2nnnc2SCC(=O)Nc2nc(-c3ccc(F)cc3)cs2)cc1C	none | sdo1 rescue conf inactive
CCN(CC)S(=O)(=O)c1ccc(NC2c3ncccc3C(=O)N2Cc2ccccc2)cc1 (stereo not given)	sdo1 growth 10 | sdo1 rescue conf inactive
Cc1ccc(NC(=O)c2cc(N3C(=O)C=CC3=O)ccc2N2CCOCC2)cc1Cl	none
O=C(O)C1CCN(C(=O)COc2ccc(Br)cc2)CC1	none (no result: Measles CPE, sdo1 growth, Yeast life ext, Yeast growth inh)
O=P(COCCOCCOCP(=O)(c1ccccc1)c1ccccc1)(c1ccccc1)c1ccccc1	none (no result: Measles CPE, sdo1 growth, Yeast life ext, Yeast growth inh)
O=C(CNC(=O)c1ccccc1F)OC(C(=O)Nc1cc(C(F)(F)F)ccc1Cl)c1ccccc1 (stereo not given)	none
CCCCn1c(C)nc2c(=O)n(C)c(=O)[nH]c21	Measles CPE 29 | sdo1 rescue conf 0.074
CCOC(=O)c1ccc(NC(=O)CN2C(=O)CSCC2=O)cc1	none
O=C(COC(=O)c1ccc2c(c1)S(=O)(=O)N=C1CCCCCN12)NCCc1ccc(F)cc1	none (no result: Measles CPE, sdo1 growth, Yeast life ext, Yeast growth inh)
CCOc1cc(C(=O)N2CCCC2)cc(OCC)c1OCC	none | sdo1 rescue conf inactive
N=c1c2c3c(sc2ncn1CCN1CCOCC1)CCCCC3	sdo1 growth 11 | sdo1 rescue conf inactive
CCOC(=O)c1ccc(NC(=S)N(CCN2CCCCCC2)Cc2ccco2)cc1	none (no result: Measles CPE, sdo1 growth, Yeast life ext, Yeast growth inh)
CC(C)(C)NC(=O)c1cccc(NC(=O)c2cccc(O)c2)c1	none
CC1CCN(c2ccc(C(=O)NCc3ccco3)cc2[N+](=O)[O-])CC1	sdo1 growth 11 | sdo1 rescue conf 0.095
O=C(c1cccc(F)c1)N1CCCC(C(=O)N2CCCC2)C1 (stereo not given)	none | sdo1 rescue conf 0.083
CCC(C)[C@H](NC(=O)NCCCN1CCOCC1)C(=O)OC (stereo not given in full)	sdo1 growth 5.6 | sdo1 rescue conf inactive
COc1cccc(C(=O)c2c[nH]c(C(=O)NCc3cccnc3)c2)c1	none (no result: Measles CPE, sdo1 growth, Yeast life ext, Yeast growth inh)
Cn1c(Oc2ccc(F)cc2)c(C=O)c2ccccc21	none (no result: Measles CPE, sdo1 growth, Yeast life ext, Yeast growth inh)
COc1ccc(-c2noc(CCC(=O)N(C)c3cccc(C)c3)n2)cc1	sdo1 growth 4.3 | sdo1 rescue conf inactive
Cc1nnc(SCC(=O)NNC(=O)C(C)C)[nH]c1=O	none
O=S(=O)(Nc1cccnc1)c1ccc(Cl)c(C(F)(F)F)c1	sdo1 growth 9.6 | sdo1 rescue conf inactive
Cc1cc(S(=O)(=O)NCC(C)C)ccc1OCC(=O)NCC1CCCO1 (stereo not given)	sdo1 growth 7.8 | sdo1 rescue conf inactive
COc1ccc(S(=O)(=O)N2CCCC(C(=O)Nc3cccc(C(C)=O)c3)C2)cc1 (stereo not given)	none | sdo1 rescue conf inactive
Cc1nnc(NC(=O)CSc2ncnc3scc(-c4ccccc4)c23)s1	none | sdo1 rescue conf 0.087

Screening results from PubChem BioAssay.
